Most compounds without a hit are left out; they make up all but 2.4% or so of the library.
RORA act = RORA (human) activation | 1.5% of 65,000 active | AID 560 | CHO-K1 Gal4-RORA LBD luciferase reporter, luminescence; percent increase over mock-subtracted basal signal | P35398 | activation, % at 10 µM;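 active = activation above the mean of all tested compounds plus 3 SD, cut at about 49% in these data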;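 note: 0% = DMSO-treated RORA cells and 100% = added signal equal to DMSO minus mock-transfected cells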
Ec RNAP inh = inhibitors of Escherichia coli RNA polymerase | inhibition, %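 (tested at 10 µM)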 | P0A8V2 | E. coli RNA polymerase, fluorescence transcription assay | 0.2% of 62,000 active; in the data active = inhibition above about 20%;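 note: 0% = enzyme without compound and 100% = no enzyme blank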
MMP13 inh = inhibitors of human MMP13 | 0.07% of 65,000 active | AID 570 | MMP-13 fTHP FRET cleavage, Mca fluorescence | inhibition, % at 4 µM;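 active = inhibition above the mean of compound-free control plate wells plus 3 SD, cut at about 14% in these data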;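 note: 0% = DMSO wells and 100% = wells with reference MMP-13 inhibitor after basal subtraction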
HePTP inh = human HePTP phosphatase inhibition. P35236. recombinant HePTP phosphatase activity, OD absorbance. inhibition, % at 20 µM. 0.64% of 110,000 active; in the data active = inhibition above about 50%;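 note: plate controls were vehicle for no effect and reference inhibitor for full effect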
Target sequence (P35236 whole entry, looked up): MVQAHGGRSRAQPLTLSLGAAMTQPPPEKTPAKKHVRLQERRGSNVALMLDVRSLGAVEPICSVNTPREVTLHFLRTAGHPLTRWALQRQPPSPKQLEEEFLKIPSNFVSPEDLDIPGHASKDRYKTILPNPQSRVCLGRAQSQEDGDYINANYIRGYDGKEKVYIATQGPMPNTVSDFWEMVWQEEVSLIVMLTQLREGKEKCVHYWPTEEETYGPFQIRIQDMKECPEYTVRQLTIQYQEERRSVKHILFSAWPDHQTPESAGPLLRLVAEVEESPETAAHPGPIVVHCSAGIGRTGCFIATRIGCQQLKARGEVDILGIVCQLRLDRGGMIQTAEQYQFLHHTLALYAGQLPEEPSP
SF-1 act = activates the human nuclear receptor SF-1; activation, % at 10 µM; CHO-K1 Gal4-SF-1 LBD luciferase reporter; % increase over DMSO SF-1-specific signal; 1.9% of 65,000 active; Q13285;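 active = activation above the mean activation of all tested compounds plus 3 SD, cut at about 50% in these data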
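Material: CHO-K1 cells with Gal4–hSF-1 LBD chimera plus Gal4-driven luciferase / Input: 4,000 CHO-K1 cells per well / Incubation: compound exposure 20 h at 37 °C / Signal: luminescence read 15 min after SteadyLite luciferase reagent, after room-temperature equilibration / Read-out: percent activation versus DMSO / Benchmarks: DMSO negative control and −SF1 background wells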
AP ELISA ortho = orthogonal test for alternative complement pathway inhibitors | Human serum alternative complement pathway, LPS-coated ELISA, C3 deposition; tested in compound mixtures | inhibition, % at 5 µM | 0.08% of 62,000 active;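 active = inhibition above 30% in each of the two pooled mixtures holding the compound, so the lower value exceeds 30%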;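 note: 0% = serum in Mg-EGTA without compound and 100% = EDTA serum blank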
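Test system: human serum alternative complement pathway, C3 deposition on LPS-coated wells; also added: Plate-bound LPS; doses: 5 µM per compound in ten-compound mixtures; schedule: 1 h at 37 °C; detection: Anti-C3 ELISA, OD 450 nm; evaluation: percent inhibition of C3 deposition onto LPS; repeats: two pool placements per compound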
Numbers without * were called inactive; · = no result given.

SMILES	RORA act	Ec RNAP inh	MMP13 inh	HePTP inh	SF-1 act	AP ELISA ortho
CCC(=O)Nc1nc2ccc3nc(C)sc3c2s1	82*	5	0	0	56*	5
O=c1c2ccccc2nc2ccc(NCc3ccco3)nn12	53*	0	-22	4	9	20
Cc1cc(OCC(=O)Nc2ccc(-c3nc4ncccc4o3)cc2)ccc1Cl	·	·	·	63*	·	·
CCOc1cc(/C=C2\N=C(c3ccccc3)OC2=O)ccc1OCc1c(C)no[n+]1[O-]	·	·	·	66*	·	·
COc1cc(NC(=O)c2ccc(C)c([N+](=O)[O-])c2)ccc1NC(=O)c1ccco1	·	·	·	5	·	·
CN(Cc1cccs1)S(=O)(=O)c1cccs1	-3	-1	-2	2	-1	18
COc1ccccc1Nc1nc2ccccc2[nH]1	6	8	6	-5	66*	0
O=C1C(Cl)=CC(=NSc2nc3ccccc3s2)C=C1Cl	·	·	·	68*	·	·
COc1cccc(OCc2nnc(SCC(=O)OCc3ccccc3)o2)c1	49*	-3	-13	9	7	8
O=C(c1ccc(Cl)s1)N1CCc2ccccc21	47	0	5	-1	62*	16
COc1ccc(Cl)cc1NC(=O)c1ccncc1	·	·	·	10	·	·
O=C(CCNc1ccccc1)c1ccc2c(c1)OCO2	43	3	4	-4	62*	-6
C=CCOc1ccc2c(C)cc(=O)oc2c1I	·	·	·	104*	·	·
CCCCN(C(=O)NC(=O)Nc1nc2ccc(OC)cc2s1)S(C)(=O)=O	-4	10	7	-8	3	11
COc1cc(OC)cc(C(=O)N2CCN(Cc3cccc([N+](=O)[O-])c3)CC2)c1	·	·	·	8	·	·
CCN(CC)S(=O)(=O)c1ccc2c(c1)C(=Cc1ccccc1)c1cc(S(=O)(=O)N(CC)CC)ccc1-2	·	·	·	10	·	·
CC(=O)Nc1ccccc1OCC(=O)c1ccc2c(c1)OCO2	65*	6	2	9	25	5
CCOc1cc(/C=N/NC(=O)c2cc(C)[nH]n2)ccc1OC(=O)c1cccc2ccccc12	·	·	·	-12	·	·
CCNC(=O)NC(=O)CSc1ccc(NC(C)=O)cc1	-5	3	-5	10	-6	5
O=C1OC(c2ccccc2)=N/C1=C1\C=C(c2ccccc2)Oc2ccccc21	·	·	·	-10	·	·
O=C(/C=C\Nc1ccc([N+](=O)[O-])cc1Br)c1ccc2c(c1)OCO2	·	·	·	-1	·	·
CCCCC(=O)Nc1cccc(-c2nnc(-c3ccccc3)o2)c1	68*	0	0	10	33	13
N#Cc1ccc2c(c1)nc1c3cccc4cccc(c(=O)n21)c43	·	·	·	65*	·	·
COCC(C)OC(=O)C(C#N)c1nc2ccccc2nc1N1CCN(Cc2ccccc2)CC1 (configuration not stated)	5	1	-1	9	-8	12
Cc1ccc(Cl)cc1N1C(=O)C2C(c3ccc(Cl)cc3)OC3(C(=O)c4ccccc4C3=O)C2C1=O (configuration not stated)	·	·	·	-3	·	·
SMILES	RORA act	Ec RNAP inh	MMP13 inh	HePTP inh	SF-1 act	AP ELISA ortho
Cc1ccc(C(=O)Nc2sc3c(c2C(=O)O)CCCCC3)o1	77*	7	-1	-9	33	-10
CCN(CC)S(=O)(=O)c1ccc(Nc2nc3ccccc3n3nnnc23)cc1	70*	-1	-3	1	49	0
Cc1sc(NC(=O)CCC2CCCCC2)nc1-c1ccccc1	·	·	·	102*	·	·
CC(=O)c1ccc(NC2=C(Cl)C(=O)c3ccccc3C2=O)cc1	·	·	·	3	·	·
CCOc1ccc(C(O)c2cnc(C(C)C)n2C)cc1 (configuration not stated)	·	·	·	4	·	·
Cc1cc(N2C(=O)NC(=O)/C(=C\c3ccco3)C2=O)ccc1Br	·	·	·	80*	·	·
O=c1/c(=C/c2cc(Cl)c(OCCOc3ccccc3)c(Cl)c2)sc2nc3ccccc3n12	·	·	·	2	·	·
COc1cccc(C2C(C(=O)/C=C/c3ccccc3)=C(O)C(=O)N2CCCCCC(=O)O)c1 (configuration not stated)	·	·	·	5	·	·
Cn1c(CSc2nc3ccccc3s2)nc2ccccc21	27	5	7	-8	71*	-19
CCOC(=O)c1ccc(NC(=S)NC(NC(=O)Cc2ccccc2)C(Cl)(Cl)Cl)cc1 (configuration not stated)	·	·	·	104*	·	·
O=C(/C=C/c1ccco1)c1c(-c2ccccc2)c2cc(Cl)ccc2[nH]c1=O	·	·	·	-9	·	·
CC1=NN(c2ccc(S(N)(=O)=O)cc2)C(=O)/C1=C\c1ccc2c(c1)OCO2	·	·	·	63*	·	·
CCn1cnc2cc(NCc3ccncc3)ccc21	-10	15	-1	-2	8	-2
O=C(Nc1cccc(Cl)c1)Nc1nccs1	72*	0	-1	5	32	22
CC(C)c1cc(C(=O)Nc2cccc(Cl)c2)no1	34	0	-2	-2	25	6
CC(C)(C)C1(C)OC(O)(C(Cl)Cl)CC1=O (configuration not stated)	·	·	·	1	·	·
O=C(Nc1ccccc1)N1CC=C(c2ccc(F)cc2)CC1	66*	5	6	3	38	3
O=C(CN1C(=O)/C(=C/c2ccccc2)SC1=S)Nc1cccc(C(=O)O)c1	·	·	·	52*	·	·
O=C(Nc1sc2c(c1C(=O)O)CCCC2)c1cccs1	67*	5	0	-1	54*	15
Cc1cccc(NC(=O)c2cnc3scc(C)n3c2=O)c1	50*	-2	1	-13	49	-6
O=C(Nc1cccc(-c2cn3ccsc3n2)c1)c1ccccc1	49*	7	-6	10	27	10
O=C(NCCCN1CCOCC1)C(=O)NC1CCCCC1	·	·	·	-13	·	·
CC(C)c1ccc(/C=C2/C(=O)NN(c3ccc(F)cc3)C2=O)cc1	·	·	·	4	·	·
COC(=O)C1=C(C)N=c2s/c(=C\c3ccccc3F)c(=O)n2C1/C=C/c1ccccc1 (configuration not stated)	·	·	·	-5	·	·
O=C(Nc1ccc(-c2cn3ccsc3n2)cc1)c1ccc(F)c(S(=O)(=O)N2CCOCC2)c1	42	-4	-3	-6	57*	0
SMILES	RORA act	Ec RNAP inh	MMP13 inh	HePTP inh	SF-1 act	AP ELISA ortho
O=C(O)C1CCCCC1C(=O)N1CC=C(c2ccccc2)CC1 (configuration not stated)	-18	4	3	-3	10	6
CCN(C(=O)c1cccc(C(=O)N(CC)c2ccccc2C)c1)c1ccccc1C	·	·	·	10	·	·
Clc1cccc(Cl)c1OCCN1CCOCC1	·	·	·	0	·	·
CCOC(=O)C1=C(O)/C(=C\c2ccc([N+](=O)[O-])cc2)N=C1C	·	·	·	8	·	·
O=C(NCCCNC(=O)c1cccc(F)c1)c1cccc(F)c1	·	·	·	7	·	·
COc1ccc(CNc2cccc(C)c2)cc1Br	·	·	·	1	·	·
CC1=C(C#N)C(c2ccc(OCc3ccccc3)cc2)C2=C(CC(c3ccc(Cl)cc3)CC2=O)N1 (configuration not stated)	·	·	·	-3	·	·
CCOC(=O)c1c(-c2ccc(OC)cc2)csc1NC(=O)C1CCCCC1C(=O)O (configuration not stated)	·	·	·	6	·	·
COc1ccc(-n2nc3ccc(NC(=O)/C=C\c4ccccc4)cc3n2)cc1	·	·	·	102*	·	·
Brc1ccc(-c2nc(-c3ccncc3)no2)o1	27	3	6	6	50*	14

Source: PubChem (several laboratories)
